Several values for one entry are separate records, joined by “and”; a condition that tells them apart may be missing. Equal entries are not always repeated.
Columns and labels:
[1] = Solubility was determined; INS= less than 0.1; format: physicochemical
P388 [2] = assay: Compound was tested for antitumor activity in P-388 lymphocytic leukemia system at 200 mg/kg dose levels per injection; 0/6; format: functional, Mus musculus
Summary of the method: (§1)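 P-388 leukemia in animals, Q01D×09 schedule: dose given daily for 9 days, in mg/kg per injection. Read-outs are survivors on day 4 (live/total animals), body-weight difference test minus control (g), and % T/C (median lifetime of treated ÷ median lifetime of controls × 100). Some compounds were tested in independent runs at different times.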

P388 [3] = assay: (§2) Antitumor activity in P-388 lymphocytic leukemia system at 200 mg/kg dose levels per injection.; format: functional, Mus musculus; summary of the method: as §1
P388 [4] = assay: (§3) Antitumor activity in P-388 lymphocytic leukemia system at 100 mg/kg dose levels per injection.; format: functional, Mus musculus; summary of the method: as §1
P388 [5] = assay: as §3; format: functional, Mus musculus; remark: listed apart in the source
Summary of the method: (§4)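 P-388 leukemia in vivo, dosed Q01D×09 (one injection daily for 9 days, mg/kg per injection). Activity is %T/C, the median lifetime of treated animals divided by that of controls, ×100. Live animals on day 4 were counted against the total (survivors day 4). Repeat tests were done independently at different times.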

P388 [6] = assay: Antitumor activity in P-388 lymphocytic leukemia system at 25 mg/kg dose levels per injection.; format: functional, Mus musculus; summary of the method: as §1
P388 [7] = assay: (§5) Antitumor activity in P-388 lymphocytic leukemia system at 50 mg/kg dose levels per injection.; format: functional, Mus musculus; summary of the method: as §1
P388 [8] = assay: Compound was tested for antitumor activity in P-388 lymphocytic leukemia system at 200 mg/kg dose levels per injection.; format: functional, organism-based; set-up: dose 200 mg/kg; conditions: Mus musculus; summary of the method: as §4
P388 [9] = assay: Antitumor activity in P-388 lymphocytic leukemia system at 25 mg/kg dose levels per injection; format: functional, Mus musculus; conditions: 25 mg/kg; summary of the method: as §4
P388 [10] = assay: as §5; format: functional, Mus musculus; summary of the method: as §4; remark: listed apart in the source
P388 [11] = assay: Compound was tested for antitumor activity in P-388 lymphocytic leukemia system at 200 mg/kg dose levels per injection; format: functional, Mus musculus; summary of the method: as §4
P388 [12] = assay: Compound was tested for antitumor activity in P-388 lymphocytic leukemia system. at 200 mg/kg dose levels per injection; Toxic; format: functional, organism-based; set-up: dose 200 mg/kg; conditions: Mus musculus; summary of the method: as §4
P388 [13] = assay: Compound was tested for antitumor activity in P-388 lymphocytic leukemia system at 166.7 mg/kg dose levels per injection; Toxic; format: functional, organism-based; set-up: dose 166.7 mg/kg; conditions: Mus musculus; summary of the method: as §4
P388 [14] = assay: Compound was tested for antitumor activity in P-388 lymphocytic leukemia system. at 400 mg/kg dose levels per injection; Toxic; format: functional, organism-based; set-up: dose 400 mg/kg; conditions: Mus musculus; summary of the method: as §4
P388 [15] = assay: Compound was tested for antitumor activity in P-388 lymphocytic leukemia system at 400 mg/kg dose levels per injection; 3/6; format: functional, Mus musculus; summary of the method: as §1
P388 [16] = assay: Antitumor activity in P-388 lymphocytic leukemia system and the difference in body weight was calculated at 200 mg/kg dose levels per injection.; format: functional, Mus musculus; conditions: 200 mg/kg
P388 [17] = assay: Antitumor activity in P-388 lymphocytic leukemia system and the difference in body weight was calculated at 25 mg/kg dose levels per injection.; format: functional, Mus musculus
P388 [18] = assay: Compound was tested for antitumor activity in P-388 lymphocytic leukemia system and the difference in body weight was calculated at 400 mg/kg dose levels per injection; format: functional, Mus musculus
P388 [19] = assay: Antitumor activity in P-388 lymphocytic leukemia system and the difference in body weight was calculated at 50 mg/kg dose levels per injection.; format: functional, Mus musculus
P388 [20] = assay: as §2; format: functional, Mus musculus; summary of the method: as §4; remark: listed apart in the source
P388 [21] = assay: Compound was tested for antitumor activity in P-388 lymphocytic leukemia system at 25 mg/kg dose levels per injection; format: functional, Mus musculus; summary of the method: as §4
P388 [22] = assay: Compound was tested for antitumor activity in P-388 lymphocytic leukemia system at 200 mg/kg dose levels per injection;6/6; format: functional, Mus musculus; summary of the method: as §1
P388 [23] = assay: Compound was tested for antitumor activity in P-388 lymphocytic leukemia system at 400 mg/kg dose levels per injection; 6/6; format: functional, Mus musculus; summary of the method: as §1
P388 [24] = assay: Antitumor activity in P-388 lymphocytic leukemia system and the difference in body weight calculated at 100 mg/kg dose levels per injection.; format: functional, Mus musculus
P388 [25] = assay: Compound was tested for antitumor activity in P-388 lymphocytic leukemia system. at 400 mg/kg dose levels per injection; format: functional, Mus musculus; summary of the method: as §4
P388 [26] = assay: Compound was tested for antitumor activity in P-388 lymphocytic leukemia system at 200 mg/kg dose levels per injection; 5/6; format: functional, Mus musculus; summary of the method: as §1
P388 [27] = assay: Compound was tested for antitumor activity in P-388 lymphocytic leukemia system at 25 mg/kg dose levels per injection; 6/6; format: functional, Mus musculus; summary of the method: as §1
P388 [28] = assay: Compound was tested for antitumor activity in P-388 lymphocytic leukemia system at 400 mg/kg dose levels per injection; format: functional, Mus musculus; summary of the method: as §4
P388 [29] = assay: Compound was tested for antitumor activity in P-388 lymphocytic leukemia system at 400 mg/kg dose levels per injection; 5/6; format: functional, Mus musculus; summary of the method: as §1

| SMILES | Solubility [1] | Survivors at day 4 (P388 [3]) | Survivors at day 4 (P388 [4]) | T/C (P388 [5]; 100 mg/kg) | Survivors at day 4 (P388 [6]) | Survivors at day 4 (P388 [7]) | T/C (P388 [10]; 50 mg/kg) | Weight difference (P388 [16]) | Weight difference (P388 [18]) | T/C (P388 [20]; 200 mg/kg) | T/C (P388 [10]) | other results |
| --- | --- | --- | --- | --- | --- | --- | --- | --- | --- | --- | --- | --- |
| CCOC(=O)N1C(=O)C2C3C=CC(C2C1=O)C1C2C(=O)N(C(=O)OCC)C(=O)C2C31 (configuration not stated) | Insoluble | 6 | 6 | 152% and 145% | 6 | 6 | 135% and 121% | – | – | – | – | Survivors at day 4 (P388 [2]): 0; Weight difference (P388 [5]; 100 mg/kg): -4.6 g and -5.5 g; T/C (P388 [8]): Toxic; T/C (P388 [9]): 124% and 116%; Weight difference (P388 [10]; 50 mg/kg): -0.6 g and -0.8 g; Weight difference (P388 [11]): -6.5 g |
| CN1CCN(CN2C(=O)C3C4C=CC(C3C2=O)C2C3C(=O)N(CN5CCN(C)CC5)C(=O)C3C42)CC1 (configuration not stated) | – | – | – | – | – | – | – | – | – | – | – | T/C (P388 [12]): Toxic; T/C (P388 [13]): Toxic |
| CC(=O)OC(C(=O)O)N1C(=O)C2C3C=CC(C2C1=O)C1C2C(=O)N(C(OC(C)=O)C(=O)O)C(=O)C2C31 (configuration not stated) | – | 6 | 6 | 123% and 113% | 6 | 6 | – | -1.2 g and -0.5 g | -5.7 g | 175% and 125% | 110% | T/C (P388 [14]): Toxic; Survivors at day 4 (P388 [15]): 3; Weight difference (P388 [17]): 0.2 g; Weight difference (P388 [19]): -0.3 g; T/C (P388 [21]): 103% |
| COC1=CC2C3C(=O)NC(=O)C3C1C1C3C(=O)NC(=O)C3C21 (configuration not stated) | Insoluble | 6 | 6 | – | – | 6 | – | -0.3 g and -0.4 g | -2 g | 101% and 90% | 99% | Survivors at day 4 (P388 [22]): 6; T/C (P388 [5]): 101%; Survivors at day 4 (P388 [23]): 6; Weight difference (P388 [24]): -0.3 g; Weight difference (P388 [19]): 0 g; T/C (P388 [25]): 98% |
| CCOC(=O)N1C(=O)C2C3CCC(C2C1=O)C1C2C(=O)N(C(=O)OCC)C(=O)C2C31 (configuration not stated) | Insoluble | 6 | 6 | 157% and 142% | – | 6 | 127% and 115% | – | – | – | – | Survivors at day 4 (P388 [26]): 5; Weight difference (P388 [5]; 100 mg/kg): -1.2 g and -2.2 g; Survivors at day 4 (P388 [27]): 6; T/C (P388 [20]): 222%; T/C (P388 [8]): Toxic; T/C (P388 [9]): 111% and 104%; Weight difference (P388 [21]; 25 mg/kg): -0.5 g and -0.7 g; Weight difference (P388 [10]; 50 mg/kg): -0.3 g and -0.4 g; Weight difference (P388 [11]; 200 mg/kg): -4 g and -5.2 g |
| CN1C(=O)C2C3C=CC(C2C1=O)C1C2C(=O)N(C)C(=O)C2C31 (configuration not stated) | Insoluble | 6 | 6 | – | – | 6 | – | – | – | 111% and 104% | 108% | T/C (P388 [5]): 111%; Weight difference (P388 [5]): -0.8 g; Survivors at day 4 (P388 [23]): 6; Weight difference (P388 [10]): -0.9 g; Weight difference (P388 [11]; 200 mg/kg): -0.8 g and -1.4 g; T/C (P388 [28]): 135%; Weight difference (P388 [28]): -2 g |
| CCN(CC)CN1C(=O)C2C3C=CC(C2C1=O)C1C2C(=O)N(CN(CC)CC)C(=O)C2C31 (configuration not stated) | Insoluble | 6 | 6 | 117% and 116% | 6 | 6 | 111% and 102% | -0.7 g and -0.6 g | -0.9 g | 139% and 125% | – | Survivors at day 4 (P388 [29]): 5; Weight difference (P388 [24]; 100 mg/kg): -0.8 g and -0.4 g; Weight difference (P388 [17]): 0 g; Weight difference (P388 [19]; 50 mg/kg): -1 g and -0.5 g; T/C (P388 [21]): 103%; T/C (P388 [25]): 111% |

From ChEMBL document CHEMBL1123476, “Synthesis of congeners and prodrugs of the benzene maleimide photoadduct mitindomide as potential antitumor agents. 2” (J Med Chem, 1986)
